Laboratory results taken from publication PMC11097374 (ACS Omega, 2024).

Legend:
[1] = tested on: Wi-38 normal human lung fibroblast cells; test: MTT assay against normal human cell line; assay type: cell-based; conditions: for IC50: Homo sapiens, WI-38, 72 h, read-out: Wi-38 IC50; for Wi-38 IC100: MTT, 72 h, SI calls it EC100, dose at 100% cell viability, mean ± SEM
Procedure, shortened: (§1)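 Cytotoxicity by MTT, run side by side on MCF-7 and MDA-MB231 breast cancer cells and Wi-38 normal human fibroblasts, with doxorubicin as reference. IC50 was determined for each line, and IC100 also on Wi-38. Selectivity indices express selectivity toward each breast cancer line over the normal Wi-38 cells.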

[2] = tested on: MDA-MB 231 cells; test: MTT assay against human breast cancer cell line MDA-MB 231; assay type: cell-based; conditions: for IC50: Homo sapiens, MDA-MB-231, 72 h, read-out: MDA-MB 231 IC50; for MDA-MB 231 SI (selectivity index): over Wi-38 normal cells
Procedure, shortened: as §1

[3] = tested on: MCF-7 cells; test: MTT assay against human breast cancer cell line MCF-7; assay type: cell-based; conditions: for IC50: Homo sapiens, MCF7, 72 h, read-out: MCF-7 IC50; for MCF-7 SI (selectivity index): over Wi-38 normal cells; for fold reduction of potency and selectivity relative to 18: MCF-7, bromo replaced by chloro or nitro; for cytotoxicity compared to doxorubicin: MTT, cell line not given, fits MCF-7 IC50 values
Procedure, shortened: as §1

[4] = tested on: calf thymus DNA (ctDNA); test: DNA damage by terbium; assay type: biochemical; conditions: 24 h incubation, Tb fluorescence 545 nm
[5] = tested on: MCF-7 cells; test: MCF-7 cell cycle analysis by flow cytometry; assay type: cell-based, human; conditions: MCF-7, 24 h treatment with IC50
[6] = tested on: MCF-7 cells; test: Annexin V-FITC/PI double staining apoptosis assay; assay type: cell-based, human; conditions: MCF-7, 24 h treatment with IC50

| SMILES | IC50 [1] | Wi-38 IC100 [1] | IC50 [2] | MDA-MB 231 SI (selectivity index) [2] | IC50 [3] | MCF-7 SI (selectivity index) [3] | fold reduction of potency and selectivity relative to 18 [3] | LOD (minimum concentration inducing detectable DNA damage) [4] | LOQ [4] | cytotoxicity compared to doxorubicin [3] | cell cycle distribution compared to untreated cells [5] | early apoptosis [6] | late apoptosis [6] | total cell death (apoptosis induction) ([6]; control 0.73%) | necrotic cells ([6]; control 1.34%) |
| --- | --- | --- | --- | --- | --- | --- | --- | --- | --- | --- | --- | --- | --- | --- | --- |
| COC(=O)Cn1nc(C)n2c(=O)cc(C)nc12 [Compound 15, Methyl 2-(3,7-dimethyl-5-oxo-1,2,4-triazolo[4,3-a]pyrimidin-1(5H)-yl)acetate] | 1170 ± 22 nM | 0.237 ± 0.017 µM | 1280 ± 56 nM | 0.912 | 617 ± 29 nM | 1.894 |  |  |  |  |  |  |  |  |  |
| CCOC(=O)CSc1nc(N)c(NC(C)=O)c(=O)[nH]1 [Compound 4, Ethyl 2-((5-Acetamido-4-amino-6-Oxo-1,6-dihydropyrimidin-2-yl)thio)acetate] | 852 ± 11 nM | 0.352 ± 0.012 µM | 840 ± 50 nM | 1.014 | 266 ± 15 nM | 3.203 |  |  |  |  |  |  |  |  |  |
| Cc1cc(=O)n2c(C)nn(CC(=O)N/N=C/c3ccc(Cl)cc3)c2n1 [Compound 17, (E)-N′-(4-chlorobenzylidene)-2-(3,7-dimethyl-5-oxo-1,2,4-triazolo[4,3-a]pyrimidin-1(5H)-yl)acetohydrazide] | 593 ± 24 nM | 0.124 ± 0.034 µM | 632 ± 29 nM | 0.938 | 403 ± 62 nM | 1.471 | 5 fold |  |  |  |  |  |  |  |  |
| COc1cccc2c1C(=O)c1c(O)c3c(c(O)c1C2=O)C[C@@](O)(C(=O)CO)C[C@@H]3O[C@H]1C[C@H](N)[C@H](O)[C@H](C)O1 [DOX., doxorubicin, reference compound] | 322 ± 25 nM | 0.119 ± 0.005 µM | 487 ± 18 nM | 0.661 | 198 ± 11 nM | 1.626 |  | 0.76 nM | 2.56 nM |  |  |  |  |  |  |
| CC(=O)Nc1c(N)nc(SCC(=O)N/N=C/c2ccc([N+](=O)[O-])cc2)[nH]c1=O [Compound 8, (E)-N-(4-amino-2-((2-(2-(4-nitrobenzylidene)hydrazinyl)-2-oxoethyl)thio)-6-oxo-1,6-dihydropyrimidin-5-yl)acetamide] | 713 ± 44 nM | 0.491 ± 0.084 µM | 583 ± 20 nM | 1.222 | 146 ± 11 nM | 4.883 |  | 30.03 nM | 100.12 nM | surpassed doxorubicin |  |  |  |  |  |
| CC(=O)Nc1c(N)nc(SCC(=O)N/N=C/c2ccc(Br)cc2)[nH]c1=O [Compound 7, (E)-N-(4-amino-2-((2-(2-(4-bromobenzylidene)hydrazinyl)-2-oxoethyl)thio)-6-oxo-1,6-dihydropyrimidin-5-yl)acetamide] | 408 ± 81 nM | 0.232 ± 0.003 µM | 616 ± 20 nM | 0.662 | 167 ± 40 nM |  |  |  |  | surpassed doxorubicin |  |  |  |  |  |
| Cc1cc(=O)n2c(C)n[nH]c2n1 [Compound 14, 3,7-Dimethyl-1,2,4-triazolo[4,3-a]pyrimidin-5(1H)-one] | 1510 ± 41 nM | 0.206 ± 0.014 µM | 1260 ± 52 nM | 1.200 | 292 ± 10 nM | 5.157 |  |  |  |  |  |  |  |  |  |
| CC(=O)Nc1c(N)nc(SCC(=O)N/N=C/c2ccccc2O)[nH]c1=O [Compound 10, (E)-N-(4-amino-2-((2-(2-(2-hydroxybenzylidene)hydrazinyl)-2-oxoethyl)thio)-6-oxo-1,6-dihydropyrimidin-5-yl)acetamide] | 501 ± 49 nM | 0.241 ± 0.037 µM | 590 ± 49 nM | 0.849 | 102 ± 1 nM | 4.911 |  |  |  | surpassed doxorubicin |  |  |  |  |  |
| COc1ccc(/C=N/NC(=O)Cn2nc(C)n3c(=O)cc(C)nc23)cc1 [Compound 20, (E)-N′-(4-methoxybenzylidene)-2-(3,7-dimethyl-5-oxo-1,2,4-triazolo[4,3-a]pyrimidin-1(5H)-yl)acetohydrazide] | 723 ± 20 nM | 0.280 ± 0.037 µM | 856 ± 19 nM | 0.844 | 334 ± 20 nM |  |  |  |  |  |  |  |  |  |  |
| CC(=O)Nc1c(N)nc(S)[nH]c1=O [Compound 3, N-(4-amino-2-mercapto-6-oxo-1,6-dihydropyrimidin-5-yl)acetamide] | 1340 ± 72 nM | 0.103 ± 0.045 µM | 1440 ± 255 nM | 0.930 | 832 ± 48 nM | 1.615 |  |  |  |  |  |  |  |  |  |
| Cc1cc(=O)n2c(C)nn(CC(=O)N/N=C/c3ccc(Br)cc3)c2n1 [Compound 18, (E)-N′-(4-bromobenzylidene)-2-(3,7-dimethyl-5-oxo-1,2,4-triazolo[4,3-a]pyrimidin-1(5H)-yl)acetohydrazide] | 593 ± 5 nM | 0.111 ± 0.005 µM | 559 ± 29 nM | 1.060 | 42 ± 9 nM | 14.119 |  |  |  | surpassed doxorubicin |  |  |  |  |  |
| Cc1cc(=O)n2c(C)nn(CC(=O)N/N=C/c3ccccc3O)c2n1 [Compound 21, (E)-N′-(2-hydroxybenzylidene)-2-(3,7-dimethyl-5-oxo-1,2,4-triazolo[4,3-a]pyrimidin-1(5H)-yl)acetohydrazide] | 518 ± 8 nM | 0.269 ± 0.026 µM | 697 ± 24 nM | 0.743 | 52 ± 10 nM | 9.961 |  |  |  | surpassed doxorubicin |  |  |  |  |  |
| CC(=O)Nc1c(N)nc(SCC(=O)NN)[nH]c1=O [Compound 5, N-(4-amino-2-((2-hydrazinyl-2-oxoethyl)thio)-6-oxo-1,6-dihydropyrimidin-5-yl)acetamide] | 801 ± 31 nM | 0.240 ± 0.003 µM | 826 ± 46 nM | 0.969 | 50 ± 8 nM | 16.02 |  | 10.64 nM | 35.48 nM | surpassed doxorubicin | increased DNA content during S | 29.11% | 17.64% | 46.75% | 5.39% |
| Cc1cc(=O)n2c(C)nn(CC(=O)NN)c2n1 [Compound 16, 2-(3,7-Dimethyl-5-oxo-1,2,4-triazolo[4,3-a]pyrimidin-1(5H)-yl)acetohydrazide] | 978 ± 13 nM | 0.115 ± 0.033 µM | 1128 ± 2 nM | 0.867 | 544 ± 8 nM | 1.797 |  |  |  |  |  |  |  |  |  |
| COc1ccc(/C=N/NC(=O)CSc2nc(N)c(NC(C)=O)c(=O)[nH]2)cc1 [Compound 9, (E)-N-(4-amino-2-((2-(2-(4-methoxybenzylidene)hydrazinyl)-2-oxoethyl)thio)-6-oxo-1,6-dihydropyrimidin-5-yl)acetamide] | 1050 ± 25 nM | 0.424 ± 0.020 µM | 683 ± 1 nM | 1.531 | 217 ± 16 nM | 4.820 |  |  |  |  |  |  |  |  |  |
| CC(=O)Nc1c(N)nc(SCC(=O)N/N=C/c2ccc(Cl)cc2)[nH]c1=O [Compound 6, (E)-N-(4-amino-2-((2-(2-(4-chlorobenzylidene)hydrazinyl)-2-oxoethyl)thio)-6-oxo-1,6-dihydropyrimidin-5-yl)acetamide] | 692 ± 64 nM | 0.037 ± 0.007 µM | 681 ± 29 nM | 1.016 | 445 ± 15 nM | 1.555 |  |  |  |  |  |  |  |  |  |
| Cc1cc(=O)n2c(C)nn(CC(=O)N/N=C/c3ccc([N+](=O)[O-])cc3)c2n1 [Compound 19, (E)-N′-(4-nitrobenzylidene)-2-(3,7-dimethyl-5-oxo-1,2,4-triazolo[4,3-a]pyrimidin-1(5H)-yl)acetohydrazide] | 612 ± 34 nM | 0.329 ± 0.031 µM | 820 ± 90 nM | 0.746 | 201 ± 39 nM | 3.044 | 10 fold |  |  |  |  |  |  |  |  |
